# High-throughput results as filed in PubChem BioAssay.
# The list is not random: actives were taken first. Their share in the collection is about 2.2%.
# IEC-6 tox = IEC-6 cytotoxicity, counter-screen for KLF5 inhibitors; luminescence viability; inhibition, % at 5 µM; hit rate 0.78% among 290,000; in the data active means inhibition above about 22%
# b-catenin transl = modulators of beta-catenin nuclear translocation. HeLa beta-catenin nuclear translocation, immunofluorescence imaging. nuclear translocation activity, % at 5 µM. hit rate 0.3% among 190,000;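 active means nuclear translocation activity above 50% at 5 µM, with a well cell count of 50 or more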;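 further: per-cell ratio of nuclear to cytoplasmic median beta-catenin stain intensity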
#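 Assay system: human HeLa cells, native beta-catenin; doses: 5 µM primary, 0.02–20 µM confirmation; incubation: compound treatment 24 h, 37°C, 5% CO2; technique: fluorescence imaging of beta-catenin antibody stain plus DAPI; measure: % activation, nuclear-to-cytoplasmic median beta-catenin signal ratio per cell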
# MT stabilize HCS = stabilizes microtubules in HeLa cells | AID 2205 | % tubulin-high responders, % at 10 µM | HeLa tubulin immunostaining HCS, 24 h; share of cells brighter than vehicle mean+2SD | hit rate 0.83% among 200,000;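 active means plate Z-score above 3 for both tubulin-high and condensed-nucleus cell shares, with cell loss under 80%, at 10 µM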;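 further: anti alpha tubulin signal scored within the nucleus-defined area of each cell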
# BaF3 tox = parental Ba/F3 viability inhibition as JAK2V617F counter-screen; CellTiter-Glo ATP luminescence; inhibition, % at 5.6 µM; hit rate 1.1% among 220,000; AID 1486;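 active means inhibition above a per-campaign cutoff, the mean inhibition of all tested compounds plus 3 SD, cut at about 27% in these data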
# Ba/F3 V617F tox = loss of viability in JAK2V617F-driven Ba/F3 cells | Ba/F3 EpoR-JAK2V617F viability, ATP luminescence | hit rate 1.1% among 220,000 | inhibition, % at 5.6 µM;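 active means inhibition above the campaign mean plus 3 SD over all tested compounds, cut at about 24% in these data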;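 further: cytokine-independent growth of Ba/F3 cells driven by EpoR plus mutant JAK2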
# APP 5UTR inh = APP translation inhibition | SH-SY5Y APP 5'UTR-luciferase reporter, luminescence | inhibition, % at 2 µM | hit rate 0.82% among 190,000;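 active means inhibition above a set limit, derived from the sample mean plus 3 SD, cut at about 45% in these data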
# A number is an active result; . = inactive; / = not tested or not shown.
SMILES,IEC-6 tox,b-catenin transl,MT stabilize HCS,BaF3 tox,Ba/F3 V617F tox,APP 5UTR inh
C/C(Cl)=C\C[N+](C)(C)CC(=O)OCCc1ccccc1,.,.,/,.,.,/
COc1ccc(N2C(=O)CSC(c3ccccc3)C2=O)cc1 (stereo not given),.,.,.,.,.,.
CCOC(=O)Nc1ccc2c(c1)N(C(=O)OC)c1ccccc1CC2,.,.,34.3,.,.,.
COc1ccc(N2CCN(C(=O)C3CCCN(S(=O)(=O)c4ccc(C)cc4)C3)CC2)cc1 (stereo not given),.,/,/,/,/,/
COCCCN=C1NN=C(c2cc(C)n(Cc3ccccc3Cl)c2C)CS1,.,76,15,.,.,76
Cc1ccn2c(Nc3ccccc3C)c(-c3ccncc3)nc2c1,.,.,.,.,.,.
C=CCNC(=S)/N=c1/ccccn1CCC,.,.,/,56,51,/
COc1ccnc(N=CNOCc2ccc(F)cc2Cl)c1C#N,.,.,.,.,.,82.1
CCCNC(=O)NC(=O)CN1CCCC1c1ccc2c(c1)OCCO2 (stereo not given),.,/,/,/,/,/
CCCCCCCCOC(=O)C[N+](C)(C)C/C=C(/C)Cl,.,.,.,52.9,31.5,.
CCC1=C/C(=C/c2sc3ccccc3[n+]2CC)CC(C)(C)C1,.,.,.,.,.,.
Cc1c(C(C)C)c(=O)n(-c2ccc(S(=O)(=O)NC3CCCCC3)cc2)n1C,.,.,.,40.9,36.5,.
CC(=O)NS(=O)(=O)c1ccc(NC(=O)c2ccc3c(c2)OCO3)cc1,.,/,/,/,/,/
Cc1cc(C)nc(SCc2ccc(C(=O)N/N=C/c3cccc(O)c3O)cc2)n1,.,.,.,.,.,61.9
COc1ccccc1-n1nc(C(=O)O)c2ccccc2c1=O,.,/,.,69,.,.
CC(C)(C)c1ccc(C(=O)Nc2ccc(C(=O)N3CCCC3)cc2)cc1,.,/,/,/,/,/
O=C(NCCc1ccccc1)C1CCN(S(=O)(=O)N2CCOCC2)CC1,.,/,/,/,/,/
CC[N+]1=C(C)C(C)(C)c2cc(C)ccc21,.,.,.,72,65,.
CCCCN1C=CC(=C2C(=O)c3ccccc3C2=O)C=C1,.,.,.,.,.,58.5
COc1ccc(C(C)=O)cc1COC(=O)c1ccc(N)c([N+](=O)[O-])c1,31,.,.,.,.,.
CN1C(=O)NC(c2ccccc2[N+](=O)[O-])C2=C1CCCC2=O (stereo not given),.,/,/,/,/,/
Oc1c(C(c2ccccc2Cl)N2CCCC2)ccc2cccnc12 (stereo not given),.,.,.,68,83,.
Cc1ccc(C(OCC(C)(C)C[N+](C)(C)C)c2ccccc2)cc1 (stereo not given),.,.,.,58,27,.
COc1ccc(-n2nc(C(=O)NCC(=O)N3CCC(C)CC3)c3ccccc3c2=O)cc1Cl,.,/,/,/,/,/
CC(CCc1ccccc1)NC(=O)C1CCN(S(=O)(=O)N2CCOCC2)CC1 (stereo not given),.,.,.,91,.,.
SMILES,IEC-6 tox,b-catenin transl,MT stabilize HCS,BaF3 tox,Ba/F3 V617F tox,APP 5UTR inh
COc1ccc(CN(C(=O)c2ccco2)c2ccc(C)c(C)c2)cc1,.,.,16.1,.,.,.
Oc1ccc(Nc2nc(-c3ccccc3)nc3ccccc23)cc1,.,/,/,/,/,/
Cc1cnc(NC(=O)C2(c3ccccc3)CC2)s1,.,.,.,.,.,.
O=C(Nc1ccccc1)O[C@@H]1C[C@H]2CCC(=O)N3CC[C@@H](C1)[C@@H]23,.,/,/,/,/,/
CC(O)CN1CCN(C(=O)CN2C(=O)NC(c3ccccc3)(c3ccccc3)C2=O)CC1 (stereo not given),.,/,/,/,/,/
Oc1ccc(/C=N/Nc2ccnc3cc(Cl)ccc23)cc1O,.,.,/,52,85,/
Cc1ccc(Oc2ccc(S(=O)(=O)N3CCOCC3)cc2C(N)=O)c(-n2nc3ccccc3n2)c1,.,.,27,.,.,46
CCC(=O)c1ccc(OCC(O)Cn2c(C)nc3ccccc32)cc1 (stereo not given),.,.,.,44,42,.
CN(C)CCNC(=O)C12CC3(C)CC(C)(CC(C)(C3)C1)C2,.,/,.,59,.,.
O=C(NNS(=O)(=O)c1ccc([N+](=O)[O-])cc1)c1ccc([N+](=O)[O-])cc1,.,/,/,/,/,/
O=C1CC(c2cccc([N+](=O)[O-])c2)c2cc3c(cc2N1)CCC3 (stereo not given),.,.,25.9,.,.,.
CN(NC(=O)c1ccccc1F)c1ccc([N+](=O)[O-])cn1,.,.,/,.,.,/
CC(=O)NC(Cc1ccccc1C)C(=O)NC1CCN(C(=O)c2ccc(C)cc2)CC1 (stereo not given),.,.,.,.,.,.
CC1CCc2sc(C(=O)OCC(=O)NCc3ccc(F)cc3)cc2C1 (stereo not given),.,119,.,.,.,.
O=C(O)CCC(=O)NNc1nc2ccccc2nc1-c1ccccc1,.,.,.,90,.,.
NNC(=O)Cn1nc2n(c1=O)-c1ccccc1SC2,.,.,/,.,.,/
CCC(C)Nc1nc(C)nc2c1oc1ccccc12 (stereo not given),.,.,/,.,.,/
Cc1cc(C(F)F)n2nc(C(=O)Nc3cccnc3Cl)nc2n1,.,.,.,95,.,.
CCN(CC)c1ccc(/C=C2\SC(=O)N(C(C)C)C2=O)o1,.,.,/,44,51,/
O=c1c2cccnc2[nH]c(=S)n1CCCN1CCN(c2ccc(F)cc2)CC1,.,.,.,.,.,.
COc1ccc(S(=O)(=O)N2CCN(C(=S)Nc3ccc(S(N)(=O)=O)cc3)CC2)cc1,.,/,/,/,/,/
CC(=O)C1=NN(c2ccccc2)C(c2ccc3c(c2)OCO3)N1c1ccc(N2CCOCC2)cc1 (stereo not given),.,/,.,.,.,.
COc1cc(C(=O)Oc2ccccc2/C=N/NC(=O)c2ccc(Cl)cc2)cc(OC)c1OC,.,.,.,.,.,.
CCC(=O)C1CCCN(C(=O)c2ccc3nc(-c4cccc(OC)c4)oc3c2)C1 (stereo not given),.,/,/,/,/,/
COc1ccc(-c2noc(-c3cccs3)n2)cc1OC,.,.,/,.,.,/
CCCOc1ccccc1C1CC(=O)Nc2cc3c(cc21)OCCO3 (stereo not given),81.3,.,13.4,77.5,77.1,93.8
CCn1c(=O)cc(SCC(=O)NCc2ccco2)c2ccccc21,.,55,46,.,.,.
CCOC(=O)c1sc(NC(=O)Nc2cccc(Cl)c2)cc1C,.,.,.,43.0,.,.
Oc1c(Cl)cc(Cl)cc1/C=N/Nc1ncc(Br)cn1,.,.,.,.,.,81
Cc1cc(C(=O)COC(=O)c2nccnc2N)c(C)n1C,.,.,.,.,.,.
